High-throughput results (PubChem BioAssay)
This is a sample that favours compounds with a hit; in the whole collection about 2.1% have one here.
Hck Nef HTS = human Hck-Nef kinase inhibition; P08631; hit rate 0.68% among 220,000; inhibition, % at 20 µM; Recombinant Hck-YEEI plus Nef, Z-Lyte FRET kinase assay;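 active means Hck-Nef kinase inhibition above about 50%, limit read from the data; inactive means inhibition below that limit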;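 further: 0% = DMSO with Hck plus Nef and 100% = Hck alone without Nef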
Runt-SMMHC FRET = inhibitors of human RUNX1 Runt domain binding to CBFb-SMMHC | Q01196+Q13951 | Cerulean-Runt/Venus-CBFb-SMMHC FRET ratio 530/480, 1 h | inhibition, % at 20 µM | hit rate 0.74% among 220,000 | AID 1434;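 active means mean inhibition across duplicate retests at 20 µM reaching about 50%, limit read from the data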;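 further: 0% = DMSO wells and 100% = wells with excess untagged CBFb-SMMHC; inhibitors lower the FRET ratio by blocking Runt binding to CBFb-SMMHC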
p97 inhibitor = inhibitors of human p97 ATPase | P55072 | recombinant p97 ATPase, Kinase-Glo ATP luminescence, 3 h | inhibition, % at 8 µM | hit rate 0.42% among 220,000 | AID 1481; in the data active means inhibition above about 15%;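 further: 0% = DMSO vehicle and 100% = wells lacking enzyme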
RanGTP-Imp inh = disruptors of Ran-importin-beta complex formation – biochemical, FRET, CFP-Ran, YFP-importin-beta, homogeneous, primary screen. cell-free CFP-Ran/YFP-importin-beta FRET ratio. inhibition, % (test concentration not listed). hit rate 1.1% among 300,000. AID 2216;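 active means more than half of the replicate wells show a fall in the fluorescence ratio signal beyond about 16%, limit read from the data, passing the limit was not always enough; inconclusive means exactly half of the replicate wells pass the set limit; inactive means fewer than half of replicates pass the limit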;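 further: 0% = DMSO wells and 100% = Ran loaded with GDP instead of GTP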
Runt-CBFb FRET = inhibitors of human RUNX1 Runt domain binding to CBFb; Q01196+Q13951; Cerulean-Runt/Venus-CBFb FRET ratio 530/480, 1 h; inhibition, % at 20 µM; hit rate 0.46% among 220,000;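 active means inhibition over about 50% at 20 µM in the single-dose screen, limit read from the data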;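 further: 0% = DMSO wells and 100% = excess unlabeled CBFb competitor control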
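Measured by: fluorescence energy transfer, 422 nm excitation, 530/480 nm emission; test system: Cerulean-tagged RUNX1 Runt domain (FRET donor) fusion protein; buffer or medium: Tris pH 7.5 buffer with BSA; compound: one dose, 20 µM compound, 1% DMSO; times: two 1 h room-temperature incubations shielded from light; benchmarks: unlabeled CBFb 5 µM, positive control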
TbHK1 inh = T. brucei hexokinase 1 inhibition; recombinant TbHK1, G6PDH-coupled NADH A340; inhibition, % at 10 µM; hit rate 0.11% among 220,000;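 active means inhibition of 50% or more in the single-dose primary screen; inactive means inhibition below 50%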
The depositor's hits bear a star.

What do the screens show for `CCOC(=O)C1=C(C)NC2=C(C(=O)C(C(=O)OCC)C(c3ccco3)C2)C1c1ccccn1` (stereo unspecified)?
Hck Nef HTS: 16.8; Runt-SMMHC FRET: 38.5; p97 inhibitor: -7.7; RanGTP-Imp inh: 31.6*; Runt-CBFb FRET: 20.9; TbHK1 inh: -14.2

What do the screens show for `CC(c1nc2ccccc2c(=O)[nH]1)N(C)c1ccc2ccccc2c1` (stereo unspecified)?
Hck Nef HTS: -1.1; Runt-SMMHC FRET: 3.2; p97 inhibitor: 3.5; RanGTP-Imp inh: 96.2*; Runt-CBFb FRET: 2.5; TbHK1 inh: 17.3

Results for O=C(NC12CC3CC(CC(C3)C1)C2)C12CC3CC(C1)CC(n1cnc(Cl)n1)(C3)C2 ?
Hck Nef HTS: 0.0; Runt-SMMHC FRET: -1.9; p97 inhibitor: 3.0; RanGTP-Imp inh: 0.4; Runt-CBFb FRET: -3.9; TbHK1 inh: -3.2

Results for CCCCNc1nc(N)ncc1[N+](=O)[O-] ?
Hck Nef HTS: 6.8; Runt-SMMHC FRET: -5.3; p97 inhibitor: 14.6*; RanGTP-Imp inh: 0.4; Runt-CBFb FRET: 1.1; TbHK1 inh: -25.6

How did COC(=O)CC1=NN(c2nc3ccccc3s2)C(=O)/C1=C/N(C)C do in these assays?
Hck Nef HTS: -16.0; Runt-SMMHC FRET: -2.0; p97 inhibitor: -6.4; RanGTP-Imp inh: 1.5; Runt-CBFb FRET: -2.0; TbHK1 inh: -0.5

Results for COc1ccccc1OCCNC(=O)c1cccc(S(=O)(=O)N2CC(C)OC(C)C2)c1 (stereo unspecified) ?
RanGTP-Imp inh: -2.3

Results for N#C/C(=C\c1ccc(-c2ccc(C(=O)O)cc2)o1)C(=O)NCC1CCCO1 (stereo unspecified) ?
Hck Nef HTS: 4.9; Runt-SMMHC FRET: 28.8; p97 inhibitor: 7.8; RanGTP-Imp inh: 29.5*; Runt-CBFb FRET: 14.2; TbHK1 inh: 3.7

What do the screens show for `Cc1ccc(/C(N)=N/OC(=O)N2CCOCC2)cc1`?
Hck Nef HTS: 0.4; Runt-SMMHC FRET: -119.5; p97 inhibitor: 0.4; RanGTP-Imp inh: 2.8; Runt-CBFb FRET: 74.3*; TbHK1 inh: 0.4

How did Fc1ccc(-c2cc3nc(-c4ccccc4)cc(N4CCN(CCN5CCOCC5)CC4)n3n2)cc1 do in these assays?
Hck Nef HTS: 5.5; Runt-SMMHC FRET: 10.9; p97 inhibitor: -2.3; RanGTP-Imp inh: 21.8*; Runt-CBFb FRET: 3.9; TbHK1 inh: -8.6

Results for CN(C)S(=O)(=O)c1cccc(-n2sc3ccccc3c2=O)c1 ?
Hck Nef HTS: -11.8; Runt-SMMHC FRET: 35.4; p97 inhibitor: -4.6; Runt-CBFb FRET: -27.1; TbHK1 inh: 85.9*

How did CCCCn1c(N)c(N(CC(C)C)C(=O)CSCC(=O)Nc2ccc(OC)cc2)c(=O)[nH]c1=O do in these assays?
RanGTP-Imp inh: 2.9

What do the screens show for `CCCCC(CC)Cn1c(N)c(C#N)c2nc3ccccc3nc21` (stereo unspecified)?
Hck Nef HTS: 5.6; Runt-SMMHC FRET: 100.8*; p97 inhibitor: 1.1; RanGTP-Imp inh: 49.3*; Runt-CBFb FRET: 44.2; TbHK1 inh: 10.6

What do the screens show for `Cc1csc(SCC(=O)NCCc2ccc(Cl)cc2Cl)n1`?
Hck Nef HTS: 1.0; Runt-SMMHC FRET: -1.5; p97 inhibitor: -1.4; RanGTP-Imp inh: 1.8; Runt-CBFb FRET: 0.1; TbHK1 inh: 0.7

What do the screens show for `O=C(Cc1ccc(Cl)cc1)NNC(=O)c1ccco1`?
RanGTP-Imp inh: 2.3

How did NC(=O)CC[C@@H]1NC(=O)[C@H](CO)NC(=O)c2cc([N+](=O)[O-])cc(I)c2NCCC[C@@H](C(N)=O)NC(=O)[C@H](Cc2ccc(O)cc2)NC1=O do in these assays?
Hck Nef HTS: -7.9; Runt-SMMHC FRET: 2.6; p97 inhibitor: 17.8*; Runt-CBFb FRET: -1.4; TbHK1 inh: -6.6

What do the screens show for `Cc1ccc(-n2c(=O)cc(N3CCC(C)CC3)[nH]c2=O)cc1`?
Hck Nef HTS: 1.8; Runt-SMMHC FRET: -0.3; p97 inhibitor: 2.9; RanGTP-Imp inh: 1.7; Runt-CBFb FRET: -0.5; TbHK1 inh: -0.1

What do the screens show for `C=CCNc1nc(N2CCOCC2)c(C#N)c2c1CN(C)CC2`?
Hck Nef HTS: 1.7; Runt-SMMHC FRET: 54.7*; p97 inhibitor: 6.5; RanGTP-Imp inh: 95.7*; Runt-CBFb FRET: 31.9; TbHK1 inh: -9.0

What do the screens show for `COCOc1ccc(/C=C2/Oc3cc(OCOC)cc(OCOC)c3C2=O)c(OCOC)c1`?
RanGTP-Imp inh: 104.1*

Results for O=C(NC1CCCCCC1)c1cc(=O)[nH]c2ccc(S(=O)(=O)N3CCOCC3)cc12 ?
Hck Nef HTS: -2.6; Runt-SMMHC FRET: 5.4; p97 inhibitor: 2.9; RanGTP-Imp inh: 5.7; Runt-CBFb FRET: -2.8; TbHK1 inh: -13.6

Results for Cc1[nH]nc2c1C(c1ccc(-c3ccc(Cl)cc3)o1)C(C#N)=C(N)O2 (stereo unspecified) ?
Hck Nef HTS: 0.5; Runt-SMMHC FRET: 21.0; p97 inhibitor: 0.5; RanGTP-Imp inh: 12.0; Runt-CBFb FRET: -62.9; TbHK1 inh: -2.0
